Assay results as given in ChEMBL document CHEMBL1275290, “4-Aminoquinoline derived antimalarials: synthesis, antiplasmodial activity and heme polymerization inhibition studies” (Eur J Med Chem, 2010).

How the values were obtained:
Plasmodium falciparum [1] = assay: Antimalarial activity against chloroquine-sensitive Plasmodium falciparum D6 after 72 hrs by SYBR Green I fluorescence based method; type: functional, organism-based; details: D6, 72 h
Procedure, shortened: (§1)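 Asynchronous continuous P. falciparum cultures diluted with uninfected erythrocytes in RPMI-1640 + 0.5% Albumax II to 0.2% parasitemia, 2% hematocrit. Compounds from 10 mM DMSO stock diluted in medium (0.1 nM–100 range). 72 h incubation under standard culture conditions; SYBR Green I fluorescence read (ex 497/em 520 nm). Triplicate experiments; IC50 from variable-slope sigmoidal dose–response fits.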

Plasmodium falciparum [2] = assay: Resistance index, ratio of IC50 for chloroquine-resistant Plasmodium falciparum Dd2 to IC50 for chloroquine-sensitive Plasmodium falciparum D6; type: functional
Procedure, shortened: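 Ratio of Dd2 IC50 to D6 IC50, each from the 72 h SYBR Green I growth assay (0.2% parasitemia, 2% hematocrit, RPMI-1640 + 0.5% Albumax II), triplicate, IC50 from variable-slope sigmoidal fits.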

[3] = Inhibition of beta-hematin polymerization by UV spectrophotometry based BHIA assay relative to untreated hemin control; type: functional
Procedure, shortened: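 IC50 expressed as millimolar equivalents of compound relative to hemin needed to block beta-hematin formation by 50%. Triplicate readings converted to percent inhibition versus drug-free hemozoin control; IC50 from sigmoidal dose-response non-linear regression. Means ± SD from at least three experiments in duplicate.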

Plasmodium falciparum [4] = assay: Antimalarial activity against chloroquine-resistant Plasmodium falciparum Dd2 after 72 hrs by SYBR Green I fluorescence based method; type: functional, organism-based; details: Dd2, 72 h; procedure, shortened: as §1
[5] = Binding affinity to hematin measured as association constant for 1:1 (hematin-compound) complex formation at pH 7.5
Procedure, shortened: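 Spectrophotometric titration of hematin with compound in 40% aqueous DMSO, 20 mM HEPES, pH 7.5, 25 °C; hematin held in monomeric state. Association constant for 1:1 compound:hematin complex; means ± SD from at least three experiments in duplicate.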

Row | Structure (SMILES) | IC50 (Plasmodium falciparum [1]) | Ratio IC50 (Plasmodium falciparum [2]) | IC50 [3] | IC50 (Plasmodium falciparum [4]) | log Ks [5]
1 | CC(C)N(C(=S)NCCCNc1ccnc2cc(Cl)ccc12)C(C)C | 161 nM | 1.25 | 0.33 mMequiv | 202 nM | 4.95
2 | S=C(NCCCNc1ccnc2cc(Cl)ccc12)N1CCN(c2ccccc2)CC1 | 28.7 nM | 1.76 | 0.17 mMequiv | 50.5 nM | 5.37
3 | S=C(NCCCNc1ccnc2cc(Cl)ccc12)N1CCNCC1 | 333 nM | 2.33 | 0.69 mMequiv | 778 nM | 4.46
4 | CNC(=S)NCCCNc1ccnc2cc(Cl)ccc12 | 177 nM | 1.2 | 0.66 mMequiv | 213 nM | 4.57
5 | CCN(CC)C(=S)NCCCNc1ccnc2cc(Cl)ccc12 | 103 nM | 1.21 | 0.15 mMequiv | 125 nM | 5.34
6 | S=C(NCCCNc1ccnc2cc(Cl)ccc12)N1CCOCC1 | 180 nM | 3.08 | 0.34 mMequiv | 556 nM | 4.94
7 | S=C(NCCCNc1ccnc2cc(Cl)ccc12)NCCCNc1ccnc2cc(Cl)ccc12 | 128 nM | 2.18 | 0.27 mMequiv | 280 nM | 5.38
8 | CCN(CC)CCCC(C)Nc1ccnc2cc(Cl)ccc12 (configuration not stated) [CHLOROQUINE] |  |  | 0.17 mMequiv |  | 
9 | S=C(NCCCNc1ccnc2cc(Cl)ccc12)N1CCCC1 | 128 nM | 1.11 | 0.35 mMequiv | 142 nM | 4.98
10 | CN(C)C(=S)NCCCNc1ccnc2cc(Cl)ccc12 | 140 nM |  | 0.55 mMequiv |  | 4.87
11 | S=C(NCCCNc1ccnc2cc(Cl)ccc12)NC1CC1 | 23.9 nM | 0.59 | 0.11 mMequiv | 14.1 nM | 5.67
12 | S=C(NCCCNc1ccnc2cc(Cl)ccc12)Nc1ccc(Cl)cc1 | 234 nM |  | 0.48 mMequiv |  | 4.23
13 | S=C(NCCCNc1ccnc2cc(Cl)ccc12)N1CCCCC1 | 104 nM | 0.99 | 0.29 mMequiv | 104 nM | 5.24
14 | CN1CCN(C(=S)NCCCNc2ccnc3cc(Cl)ccc23)CC1 | 59.1 nM | 1.16 | 0.35 mMequiv | 68.4 nM | 4.98
